Neddylation inh: blocks human cullin neddylation; P61081+Q13564; TR-FRET cullin neddylation, biochemical; inhibition, % at 25 µM; 360,000 compounds, 0.58% hits; in the data active means inhibition above about 36%
PfG6PD inh: PfG6PD (Plasmodium falciparum) enzyme inhibition; 350,000 compounds, 0.78% hits; inhibition, % at 20 µM; PfGluPho enzyme, NADPH resazurin-diaphorase fluorescence;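 active means inhibition reaching at least a set limit at 20 µM in the primary screen, cut at about 59% in these data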
M18AAP inhibitor: PfM18AAP enzyme inhibition; recombinant PfM18AAP, H-Glu-NHMec fluorogenic cleavage; 290,000 compounds, 1.2% hits; inhibition, % at 7.35 µM;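 active means inhibition above the campaign mean inhibition over all tested compounds plus 3 SD, cut at about 28% in these data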
HKDC1 inhibitor: inhibitors of human hexokinase HKDC1 | Q2TB90 | recombinant HKDC1, G6PDH/diaphorase resazurin coupled fluorescence | inhibition, % at 20 µM | 340,000 compounds, 0.16% hits | AID 493160;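 active means inhibition above about 35% when tested at 20 µM, limit read from the data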
Target sequence (Q2TB90 whole entry, looked up): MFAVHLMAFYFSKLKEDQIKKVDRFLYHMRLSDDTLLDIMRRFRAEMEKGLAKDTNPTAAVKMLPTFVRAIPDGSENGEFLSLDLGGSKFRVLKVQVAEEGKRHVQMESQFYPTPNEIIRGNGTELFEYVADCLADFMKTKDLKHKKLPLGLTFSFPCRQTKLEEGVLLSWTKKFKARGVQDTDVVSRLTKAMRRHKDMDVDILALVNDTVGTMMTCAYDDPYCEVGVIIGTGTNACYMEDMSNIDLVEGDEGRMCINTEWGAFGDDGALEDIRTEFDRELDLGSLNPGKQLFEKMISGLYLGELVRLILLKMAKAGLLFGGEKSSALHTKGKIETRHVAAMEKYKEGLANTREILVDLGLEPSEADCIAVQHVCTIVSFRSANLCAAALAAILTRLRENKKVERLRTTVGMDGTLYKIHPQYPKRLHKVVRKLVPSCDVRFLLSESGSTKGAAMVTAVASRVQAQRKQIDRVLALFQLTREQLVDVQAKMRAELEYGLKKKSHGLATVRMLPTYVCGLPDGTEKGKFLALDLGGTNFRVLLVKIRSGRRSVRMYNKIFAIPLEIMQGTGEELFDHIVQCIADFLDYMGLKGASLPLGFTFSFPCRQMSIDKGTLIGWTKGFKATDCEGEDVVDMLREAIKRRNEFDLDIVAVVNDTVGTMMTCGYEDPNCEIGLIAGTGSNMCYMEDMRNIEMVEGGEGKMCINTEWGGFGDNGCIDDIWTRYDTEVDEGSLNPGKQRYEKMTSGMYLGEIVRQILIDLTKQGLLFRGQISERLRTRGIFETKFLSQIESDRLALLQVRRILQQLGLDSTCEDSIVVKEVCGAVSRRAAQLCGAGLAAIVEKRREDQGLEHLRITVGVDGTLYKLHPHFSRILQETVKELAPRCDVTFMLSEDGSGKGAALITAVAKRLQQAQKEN
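Material: recombinant HKDC1 hexokinase; Amount: HKDC1 at 5 µg/mL; Medium: Tris pH 8.0 buffer with MgCl2, Tween-20, BSA, BME; Schedule: 90 min reaction incubation at room temperature, dark; Technique: coupled resazurin fluorescence, excitation 525 nm, emission 613 nm.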
PfG6PD confirm: confirmation of Plasmodium falciparum G6PD inhibitors. shares compounds with PfG6PD inh. recombinant PfGluPho, NADPH-diaphorase-resazurin fluorescence. inhibition, % at 20 µM. 2,400 compounds, 34% hits. AID 504753;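 active means inhibition of at least 50% at 20 µM in any single replicate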
Diaphorase 10uM: diaphorase inhibition or oxidation at 10 uM NADPH. shares compounds with PfG6PD inh. diaphorase-coupled resazurin reduction, fluorescence, NADPH 10 uM. inhibition, % at 20 µM. 820 compounds, 39% hits;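 active means average inhibition reaching 50% or more with the compound at 20 µM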;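 further: resorufin red fluorescence formed as diaphorase reduces resazurin using NADPH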
Diaphorase 30uM: inhibits diaphorase or oxidizes, flagging false PfG6PD hits. shares compounds with PfG6PD inh. Diaphorase/resazurin coupled assay, resorufin fluorescence, 30 uM NADPH. inhibition, % at 20 µM. 820 compounds, 29% hits. AID 504863;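 active means inhibition averaging 50% or more, tested at 20 µM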
Each line names hits and unclear results; the compound was inactive in the other large screens (follow-up assays come after a bar, where shown). In the library only some 2.2% were active in any assay of this set; here they are far more common.

Nn1cnnc1N/N=C\c1ccc(-c2ccccc2[N+](=O)[O-])o1	PfG6PD inh 80.5, M18AAP inhibitor 53.9 | PfG6PD confirm 53.4 | Diaphorase 10uM 73.6 | Diaphorase 30uM 56.5
CCCCn1c(N)c(N(CC(C)C)C(=O)C2CCN(S(=O)(=O)c3ccc(Cl)cc3)CC2)c(=O)[nH]c1=O	none (no result: M18AAP inhibitor)
O=C1NC[C@H](Cc2ccccc2)N(CC2CCN(CCCC3CCCC3)CC2)C1=O	none (no result: M18AAP inhibitor)
O=C(NC1CCCCCCC1)NC1CCCCC1	none
CC(C)(C)c1nnc(NS(=O)(=O)c2ccc([N+](=O)[O-])cc2)s1	none
Cc1cc(OCC(=O)Nc2ccncc2)cc(C)c1Cl	none
CCCN(CC(=O)Nc1ccccc1C)C(=O)c1ccc(C(=O)c2ccccc2)cc1	none (no result: M18AAP inhibitor)
Nc1cc(S(=O)(=O)Nc2ccccc2Cl)ccc1N1CCCCC1	PfG6PD inh 67 (no result: M18AAP inhibitor) | PfG6PD confirm inactive
CCOC(=O)c1c(OCC)[nH]c2c1cc(O)c1ccccc12	PfG6PD inh 68.8 | PfG6PD confirm 48.5 | Diaphorase 10uM inactive | Diaphorase 30uM inactive
Cc1ccc(S(=O)(=O)Nc2ccccc2N2CCCCC2)cc1	PfG6PD inh 95 (no result: M18AAP inhibitor) | PfG6PD confirm inactive
COc1ccccc1OCCCn1cc(C#N)c2ccccc21	PfG6PD inh 113.0 | PfG6PD confirm 69.2 | Diaphorase 10uM 64.6 | Diaphorase 30uM 57.7
COc1cc(CNc2ccc3[nH]c(=O)[nH]c3c2)ccc1OCc1ccccc1	PfG6PD inh 65 | PfG6PD confirm 50 | Diaphorase 10uM inactive | Diaphorase 30uM inactive
O=C(c1ccco1)N1CCN(C(=O)c2ccc(-c3ccc([N+](=O)[O-])cc3)o2)CC1	PfG6PD inh 64 (no result: M18AAP inhibitor) | PfG6PD confirm inactive
Cc1ccc(S(=O)(=O)NC(=O)NC(C)c2ccc(F)cc2)cc1 (stereo not given)	none
CC/C(Cc1ccccc1)=N/NC(=O)c1cccc(Br)c1	none
CC(C)c1nnc(NC(=O)c2cccc(-n3cnnn3)c2)s1	PfG6PD inh 76 | PfG6PD confirm 56 | Diaphorase 10uM 53 | Diaphorase 30uM inactive
COc1cc(CNc2ccc3[nH]c(=O)[nH]c3c2)ccc1OCC(=O)NC(C)(C)C	none
O=C(CSc1ccccc1)N/N=C/c1ccccc1O	none
COc1ccc(C(=O)N=c2sc3c(C)ccc(OC)c3n2C)cc1OC	none (not shown: Neddylation inh)
O=C(/N=C1\NC(=O)C(F)(C(F)(F)F)S1)NC1CCCCC1 (stereo not given)	PfG6PD inh 73 (no result: M18AAP inhibitor) | PfG6PD confirm inactive
CCOC(=O)c1ccccc1NS(=O)(=O)c1ccccc1	PfG6PD inh 79 | PfG6PD confirm 60 | Diaphorase 10uM 58 | Diaphorase 30uM 54
CN(C)c1ccc(C(=O)Nc2nc3c(s2)CCCC3)cc1	none
O=C(O)c1cc([N+](=O)[O-])ccc1Nc1ccccc1	none
Cc1ccc2nc(N(CCCN(C)C)C(=O)c3ccc4ncsc4c3)sc2c1	PfG6PD inh 60 | PfG6PD confirm inactive
O=C(OCC(=O)N(CCc1ccccc1)Cc1ccccc1)c1ccccc1NCCO	none (not shown: Neddylation inh)
CC(C)(C)c1ccc(C(=O)Nc2ccc3c(c2)C(=O)NC3=O)cc1	none (not shown: Neddylation inh)
COc1cccc(NC(=O)COc2ccc(C(=S)N3CCN(C)CC3)cc2OC)c1	none
NC(=O)C1(Nc2ccc(C(=O)O)cc2)CCCC1	none (no result: M18AAP inhibitor)
O=C(/C=C/c1ccccc1)c1ccccc1	none
COc1cccc(C(=O)Nc2nnc(C(C)C)s2)c1	PfG6PD inh 91 | PfG6PD confirm 56 | Diaphorase 10uM 59 | Diaphorase 30uM inactive
O=C1/C(=C\c2cccnc2)SC(=S)N1c1ccc(F)cc1	none
CCCCn1nnnc1C1(C)CCC(=O)N1CC(F)(F)F (stereo not given)	none (no result: PfG6PD inh, M18AAP inhibitor, HKDC1 inhibitor)
Cc1ccc(-c2cc(C(=O)N3CCCCC3)c3ccccc3n2)cc1C	none
COc1cccc(-c2nc(CS(=O)(=O)CC(=O)Nc3ccccc3Cl)c(C)o2)c1	none
Cc1ccccc1NC(=O)CSc1nc2ncc(Cl)cc2[nH]1	none
O=C(N/N=C/c1cccc([N+](=O)[O-])c1)c1ccccc1-n1cccc1	PfG6PD inh 63 | PfG6PD confirm inactive
CCn1c(SCC(=O)Nc2ccc(C)cc2)nnc1-c1cnccn1	PfG6PD inh 68 | PfG6PD confirm inactive
CCOc1ccccc1OCc1nn2c(COc3ccccc3)nnc2s1	PfG6PD inh 69 | PfG6PD confirm inactive
COc1cc(/C=N/N(C)C)cc(Br)c1O	none
COC(=O)c1c(NC(=O)CCC(=O)O)sc2c1CCCCC2	none
O=S(=O)(Nc1cc(Sc2cccc3cccnc23)c(O)c2ccccc12)c1ccc(F)cc1	PfG6PD inh 98 (no result: Neddylation inh) | PfG6PD confirm 85 | Diaphorase 10uM inactive | Diaphorase 30uM inactive
COc1cc(NS(=O)(=O)c2ccc(NC(C)=O)cc2)ncn1	none
CC(C)c1ccc(NC(=O)c2cc(S(=O)(=O)N3CCCCC3)c[nH]2)cc1	none (not shown: Neddylation inh)
O=C(COC(=O)c1ccc2ncsc2c1)Nc1ccccc1Br	none (no result: M18AAP inhibitor)
Cc1ccc(NC(=O)NC(=O)CN2CCN(c3ccc(O)cc3)CC2)c(C)c1	PfG6PD inh 72, M18AAP inhibitor 30 | PfG6PD confirm inactive
CC1CC(=O)C2=C(C1)Nc1ccccc1N=C2 (stereo not given)	none
Cc1cc(C)c(S(=O)(=O)N2CCCCC2CCNC(=O)C(=O)NCc2ccco2)c(C)c1 (stereo not given)	none (no result: M18AAP inhibitor)
Cc1ccccc1OCC(=O)N/N=C/c1cn(C)c2ccccc12	PfG6PD inh 64 | PfG6PD confirm inactive
Cc1ccc(/C=C/C(=O)Nc2ccc([N+](=O)[O-])cc2)o1	PfG6PD inh 88 | PfG6PD confirm inactive
COc1ccc(NC(=S)Nc2ccc3nsnc3c2)cc1	PfG6PD inh 89 | PfG6PD confirm inactive
CCOCc1nnc(NC(=O)CSc2ccccc2)s1	none
O=C(CN1C(=O)NC2(CCCC2)C1=O)Nc1cccc(Cl)c1	none
COc1ccc(N2C(=O)/C(=C/c3cccs3)NC2=S)cc1	PfG6PD inh 79 | PfG6PD confirm 64 | Diaphorase 10uM inactive | Diaphorase 30uM inactive
Cc1ccc(/C=C/C(=O)N2CCN(S(=O)(=O)/C=C/c3ccccc3)CC2)o1	PfG6PD inh 63 | PfG6PD confirm inactive
CCN1CCN(C(=O)c2cnn3c(C(F)F)cc(-c4ccc(C)cc4)nc23)CC1	Neddylation inh 47.8
ClC(/C=N/n1cnnc1)=C/c1ccccc1	M18AAP inhibitor 31.7
O=S1(=O)c2ccc(Br)cc2N2CCC[C@H]2CN1Cc1ccccc1	PfG6PD inh 73 (no result: M18AAP inhibitor) | PfG6PD confirm inactive
Cc1ccc(N(CC(=O)N/N=C/c2cccs2)S(C)(=O)=O)cc1Cl	PfG6PD inh 106 | PfG6PD confirm 75 | Diaphorase 10uM 70 | Diaphorase 30uM 65
COc1ccc(S(=O)(=O)N(CC(=O)NC2CC2)Cc2ccccc2)cc1	none
